Measured values from ChEMBL document CHEMBL1129791, “Antipsoriatic anthrones with modulated redox properties. 3. 10-thio-substituted 1,8-dihydroxy-9(10H)-anthracenones as inhibitors of keratinocyte growth, 5-lipoxygenase, and the formation of 12(S)-HETE in mouse epidermis” (J Med Chem, 1996).

What was measured:
[1] = Deoxyribose degradation (DD) as umol of malondialdehyde/mmol of deoxyribose released by 75 uM; format: functional
Summary of the method: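 Deoxyribose degradation run in 30 mM KH2PO4-KOH buffer, pH 7.4, with 75 µM compound. Incubated 2 h at 37 °C in shaking water bath. TBA-reactive material read at 532 nm and expressed as µmol malondialdehyde per mmol deoxyribose.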

[2] = target: T1, Polyunsaturated fatty acid lipoxygenase ALOX12 (Mus musculus, UniProt P39655); test: Tested for inhibition of 12-LO (12-lipoxygenase) as an inhibitor of 12(S)-HETE biosynthesis in mouse epidermal homogenates
T1 sequence (P39655 whole entry): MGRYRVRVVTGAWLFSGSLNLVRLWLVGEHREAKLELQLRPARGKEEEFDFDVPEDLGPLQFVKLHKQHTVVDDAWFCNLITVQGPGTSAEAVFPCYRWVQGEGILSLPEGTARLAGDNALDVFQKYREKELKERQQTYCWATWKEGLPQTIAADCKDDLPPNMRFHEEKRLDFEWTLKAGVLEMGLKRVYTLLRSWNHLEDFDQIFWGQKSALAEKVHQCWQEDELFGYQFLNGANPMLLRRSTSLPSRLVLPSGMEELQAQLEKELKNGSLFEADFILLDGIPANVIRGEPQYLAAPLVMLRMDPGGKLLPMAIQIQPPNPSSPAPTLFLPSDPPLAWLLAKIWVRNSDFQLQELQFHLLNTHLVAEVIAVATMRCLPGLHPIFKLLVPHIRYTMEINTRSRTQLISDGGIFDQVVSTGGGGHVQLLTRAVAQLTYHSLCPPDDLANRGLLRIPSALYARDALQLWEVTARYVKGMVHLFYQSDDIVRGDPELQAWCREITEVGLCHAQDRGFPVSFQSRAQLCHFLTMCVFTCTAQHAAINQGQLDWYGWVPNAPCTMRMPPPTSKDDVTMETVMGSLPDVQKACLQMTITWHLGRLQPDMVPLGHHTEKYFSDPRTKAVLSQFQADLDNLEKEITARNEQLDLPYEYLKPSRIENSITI

[3] = target: T2, Arachidonate 5-lipoxygenase (Bos taurus, UniProt Q9BEG3); test: Tested for inhibition of 5-lipoxygenase as inhibition of 5-HETE and LTB4 biosynthesis in bovine PMNL
T2 sequence (Q9BEG3 whole entry): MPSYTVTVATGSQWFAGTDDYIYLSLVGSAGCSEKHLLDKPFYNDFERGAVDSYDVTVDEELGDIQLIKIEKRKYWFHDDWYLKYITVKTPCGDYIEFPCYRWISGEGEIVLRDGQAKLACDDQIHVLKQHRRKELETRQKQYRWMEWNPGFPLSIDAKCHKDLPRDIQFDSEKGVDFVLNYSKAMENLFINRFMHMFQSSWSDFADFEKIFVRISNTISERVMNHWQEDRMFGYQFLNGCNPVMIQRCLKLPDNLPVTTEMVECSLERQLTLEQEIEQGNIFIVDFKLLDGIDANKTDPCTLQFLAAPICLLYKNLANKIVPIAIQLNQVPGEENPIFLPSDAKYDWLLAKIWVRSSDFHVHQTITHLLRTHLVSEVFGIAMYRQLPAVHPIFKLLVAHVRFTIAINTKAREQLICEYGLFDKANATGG

HaCaT [4] = test: Tested for antiproliferative activity against HaCaT cells; format: functional, cell-based; conditions: Homo sapiens
Summary of the method: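 HaCaT keratinocytes treated for 48 h. Dispersed cells counted by phase-contrast microscopy. Inhibition = (1 − test/control) × 100, using test N = 3 and control N = 6-8.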

[5] = Acidity constant in aqueous solution was determined; format: ADME
Summary of the method: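 UV absorption spectra recorded in buffer solutions spanning pH 2.5–12.0, with measured pH values corrected where needed. Absorbance at pH 2.5 was taken as the neutral species and at pH 12.0 as the fully deprotonated species. pKa was obtained from titration curves of absorbance at suitable wavelengths.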

[6] = Half life in DMSO at 25 degrees celsius was determined; format: ADME
[7] = Half life in ethanol at 25 degrees celsius was determined; format: ADME
HaCaT [8] = test: Compound was tested for activity of LDH(mU) release in HaCat cells after treatment with 2 uM compound; format: functional, Homo sapiens
Summary of the method: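 Human HaCaT keratinocytes exposed to 2 µM compound for 4 h at 37 °C. Extracellular LDH measured by UV method with pyruvate and NADH, expressed as mU/mL. Vehicle controls run in parallel; N = 3.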

[9] = half life in DMSO at 25 degrees celsius; format: ADME
[10] = half life in ethanol at 25 degrees celsius; format: ADME

Row | Structure (SMILES) | DD [1] | IC50 [2] [µM] | IC50 [3] [µM] | IC50 (HaCaT [4]) [nM] | pKa [5] | half-life [6] [min] | half-life [7] [min] | LDH (HaCaT [8]) [mU/mL] | half-life [9] [min] | half-life [10] [min]
1 | CC(SC1c2cccc(O)c2C(=O)c2c(O)cccc21)C(=O)O (stereo not given) | 9.34 | 15 | > 30 | 200 |  |  |  |  |  | 
2 | CCCCOC(=O)CSC1c2cccc(O)c2C(=O)c2c(O)cccc21 | 4.19 | 30 | > 30 | 2100 |  |  |  |  |  | 
3 | O=C1c2c(O)cccc2C(Sc2ccccc2)c2cccc(O)c21 | 4.13 | 30 | 8 | 3700 | 5.4 | 1680 | 720 |  |  | 
4 | COC(=O)CSC1c2cccc(O)c2C(=O)c2c(O)cccc21 | 4.89 | > 30 | 13 | 1900 |  |  |  |  |  | 
5 | O=C(O)CSC1c2cccc(O)c2C(=O)c2c(O)cccc21 | 6.12 | 30 | > 30 | > 5000 |  |  |  |  |  | 
6 | O=C1c2c(O)cccc2C(SCc2ccccc2)c2cccc(O)c21 | 3.74 | 30 | > 30 | 1400 |  |  |  |  |  | 
7 | O=C1c2c(O)cccc2C(Sc2ccccc2O)c2cccc(O)c21 | 3.7 | 30 | 5 | 1700 |  |  |  | 174 |  | 
8 | COc1ccc(CSC2c3cccc(O)c3C(=O)c3c(O)cccc32)cc1 | 5.01 | 30 | > 30 | 3000 | 6.1 | 1380 | 300 |  |  | 
9 | COC(=O)CCSC1c2cccc(O)c2C(=O)c2c(O)cccc21 | 5.25 | 27 | 15 | 1100 |  |  |  | 133 |  | 
10 | O=C1c2c(O)cccc2C(SCCO)c2cccc(O)c21 | 2.49 | > 30 | 2 | 1200 |  |  |  | 136 |  | 
11 | COc1ccccc1SC1c2cccc(O)c2C(=O)c2c(O)cccc21 | 4.33 | 3 | 6 | 4200 |  |  |  |  |  | 
12 | O=C1c2c(O)cccc2C(SCCc2ccccc2)c2cccc(O)c21 | 2.78 | > 30 | 30 | 4700 |  |  |  |  | 240 | 180
13 | CCCCOC(=O)CCSC1c2cccc(O)c2C(=O)c2c(O)cccc21 | 5.38 | 30 | 30 | 2300 | 5.7 | 660 | 120 |  |  | 
14 | O=C1c2c(O)cccc2C(SCC(O)CO)c2cccc(O)c21 (stereo not given) | 2.45 | > 30 | 9 | 1700 |  |  |  |  |  | 
15 | Nc1ccc(SC2c3cccc(O)c3C(=O)c3c(O)cccc32)cc1 | 1.49 | > 30 | 7 | 900 |  |  |  | 184 |  | 
16 | Nc1ccccc1SC1c2cccc(O)c2C(=O)c2c(O)cccc21 | 4.76 | 6 | 2 | 100 | 8.4 | 1560 | 1200 | 255 |  | 
17 | O=C(O)CCSC1c2cccc(O)c2C(=O)c2c(O)cccc21 | 6.34 | 30 | 2 | 1900 |  |  |  |  |  | 
18 | CCSC1c2cccc(O)c2C(=O)c2c(O)cccc21 | 4.23 | > 30 | > 30 | 1400 |  |  |  |  |  | 
19 | COc1ccc(SC2c3cccc(O)c3C(=O)c3c(O)cccc32)cc1 | 1.59 | 30 | 3 | 1700 | 7.9 | 1920 | 1260 | 137 |  | 
20 | CCOC(=O)CSC1c2cccc(O)c2C(=O)c2c(O)cccc21 | 4.51 | > 30 | > 30 | 4500 |  |  |  |  |  | 
21 | NC(CSC1c2cccc(O)c2C(=O)c2c(O)cccc21)C(=O)O (stereo not given) | 2.33 | 30 | > 30 | > 5000 |  |  |  |  |  | 
22 | CCCSC1c2cccc(O)c2C(=O)c2c(O)cccc21 | 2.81 | > 30 | > 30 | 1200 |  |  |  | 117 |  | 
23 | CCOC(=O)CCSC1c2cccc(O)c2C(=O)c2c(O)cccc21 | 5.52 | 30 | > 30 | 1600 |  |  |  | 124 |  | 
24 | O=C1c2c(O)cccc2C(SCCCS)c2cccc(O)c21 | 4.09 | 30 | > 30 | 800 |  |  |  | 369 |  | 
25 | O=C1c2c(O)cccc2C(Sc2ccc(O)cc2)c2cccc(O)c21 | 3.61 | 3 | 2 | 100 | 6.2 | 3300 | 2040 | 148 |  | 
26 | COc1cccc(SC2c3cccc(O)c3C(=O)c3c(O)cccc32)c1 | 4.29 | 30 |  | 1800 |  |  |  |  |  | 
27 | O=C1c2c(O)cccc2C(SCCCc2ccccc2)c2cccc(O)c21 | 2.71 |  |  | > 5000 |  |  |  |  |  | 
